Usually pKi stands for −log10 of the Ki, conventionally taken in molar units. Low readings indicate a high Ki, high ones a low Ki. Usually Cmax stands for the peak of the concentration-time curve. Broadly, the Tmax is the time at which the peak concentration occurs. As usually defined, the AUC(0-t) is exposure summed from dosing to a finite time, without extrapolation to infinity. A low value points to low exposure. As usually defined, the half-life is the time in which the quantity being followed falls by half. In general, pEC50 refers to the EC50 on a negative log10 scale, so that one unit is a factor of ten. A lower pEC50 goes with a large EC50.

Structures are written as SMILES. pEC50, pKi: −log10 of the molar value. A value given as a limit tells only on which side of the number the result lay.

The target in data set [1] is T1, Sodium-dependent noradrenaline transporter (Homo sapiens, UniProt P23975). Kind of data set: Displacement of [3H]nisoxetine from human NET by scintillation proximity assay. Put shortly:
(§1)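 Human transporter binding by scintillation proximity assay: inhibition of [³H]nisoxetine (NET), [³H]WIN 35,428 (DAT) or [³H]citalopram (SERT) binding measured. Ki values are the mean of at least two experiments, each run in duplicate.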

Data set [2] concerns the target Sodium-dependent dopamine transporter (Homo sapiens, UniProt Q01959). Nature of the data set: Displacement of [3H]WIN-35,428 from human DAT by scintillation proximity assay. In a few lines: as §1
For orientation: Loss of bound radioactivity is the signal in a displacement assay; it reports binding, not function.

The target of data set [3] is Sodium-dependent serotonin transporter (Homo sapiens, UniProt P31645). Kind of data set: Displacement of [3H]citalopram from human SERT by scintillation proximity assay. Put shortly:
as §1

Data set [4] addresses T2, 5-hydroxytryptamine receptor 1A (Homo sapiens, UniProt P08908).
T2 sequence (P08908 whole entry): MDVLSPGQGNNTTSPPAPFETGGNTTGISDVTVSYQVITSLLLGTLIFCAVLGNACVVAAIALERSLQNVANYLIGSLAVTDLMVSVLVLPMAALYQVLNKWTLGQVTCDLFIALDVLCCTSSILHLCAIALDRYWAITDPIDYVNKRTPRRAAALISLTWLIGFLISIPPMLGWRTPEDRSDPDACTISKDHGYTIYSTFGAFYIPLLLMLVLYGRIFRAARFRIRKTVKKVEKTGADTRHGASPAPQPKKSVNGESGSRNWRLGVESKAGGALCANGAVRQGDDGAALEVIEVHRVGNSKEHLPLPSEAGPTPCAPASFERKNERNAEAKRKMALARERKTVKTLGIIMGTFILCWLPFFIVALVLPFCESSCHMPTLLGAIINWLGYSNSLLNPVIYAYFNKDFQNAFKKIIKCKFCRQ
Nature of the data set: Displacement of [3H]8-OH-DPAT from human cloned 5HT1A receptor by liquid scintillation spectrophotometry.

Data set [5] concerns Rattus norvegicus. Nature of the data set: In vivo 5HT1A receptor occupancy in rat brain at 10 mg/kg, sc after 1 hr. It counts as functional. The note with it: route subcutaneous. In a few lines:
(§2)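 Ex vivo receptor occupancy of NET and 5-HT1A in rat brain, collected 1 h after 10 mg/kg subcutaneous dosing.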

In data set [6] the test system is Rattus norvegicus. Kind of data set: In vivo NET occupancy in rat brain at 10 mg/kg, sc after 1 hr. The note with it: route subcutaneous. It is filed as functional. In a few lines: as §2
Data set [7] concerns Rattus norvegicus. Nature of the data set: In vivo 5HT1A receptor occupancy in sc dosed rat brain. It is filed as functional. In a few lines: (§3)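 Ex vivo NET and 5-HT1A occupancy in rat brain from a subcutaneous dose–response, read 1 h post-dose. ID50 derived from the dose–response. For 5-HT1A, the dose giving 10% receptor occupancy was also determined.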
The test system of data set [8] is Rattus norvegicus. Nature of the data set: In vivo NET occupancy in sc dosed rat brain. It is filed as functional. The conditions noted are these: read-out: ID50 (the source's name). In a few lines:
as §3

A short description of data set [9]: Cmax in dog at 5 mg/kg, po after 1 hr. It counts as ADME, organism-based, Canis lupus familiaris. More on the design: dose 5 mg/kg, route oral. The note with it: in vivo.
Data set [10] can be described thus: Tmax in dog at 5 mg/kg, po. It is filed as ADME, organism-based, Canis lupus familiaris. More on the design: dose 5 mg/kg, route oral. The conditions noted are these: in vivo.
Data set [11] in a line: AUC ( 0 to 24 hrs) in dog at 5 mg/kg, po after 1 hr. More on the design: time < 24 hr, dose 5 mg/kg, route oral. The conditions noted are these: plasma. It counts as ADME, organism-based, Canis lupus familiaris.
The nature of data set [12]: Half life in dog at 5 mg/kg, po. It is filed as ADME, organism-based, Canis lupus familiaris. More on the design: dose 5 mg/kg, route oral. The conditions noted are these: in vivo.
Data set [13] in a line: Drug level in rat brain at 10 mg/kg, sc after 1 hr. It counts as ADME, organism-based. The conditions noted are these: read-out: Drug uptake. More on the design: dose 10 mg/kg, route subcutaneous. In a few lines:
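Rats dosed subcutaneously at 10 mg/kg; total brain drug concentration measured 1 h post-dose. Reported as mean with SEM, n = 4.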

For data set [14], the target named is T2, 5-hydroxytryptamine receptor 1A. Kind of data set: Agonist activity at 5HT1A receptor by GTPgammaS binding assay. It is filed as functional.
Data set [15] concerns the target T1, Sodium-dependent noradrenaline transporter. Kind of data set: […] at human cloned NET expressed in HEK293 cells by FLIPR assay. It counts as functional, cell-based.

T1 sequence (P23975 whole entry): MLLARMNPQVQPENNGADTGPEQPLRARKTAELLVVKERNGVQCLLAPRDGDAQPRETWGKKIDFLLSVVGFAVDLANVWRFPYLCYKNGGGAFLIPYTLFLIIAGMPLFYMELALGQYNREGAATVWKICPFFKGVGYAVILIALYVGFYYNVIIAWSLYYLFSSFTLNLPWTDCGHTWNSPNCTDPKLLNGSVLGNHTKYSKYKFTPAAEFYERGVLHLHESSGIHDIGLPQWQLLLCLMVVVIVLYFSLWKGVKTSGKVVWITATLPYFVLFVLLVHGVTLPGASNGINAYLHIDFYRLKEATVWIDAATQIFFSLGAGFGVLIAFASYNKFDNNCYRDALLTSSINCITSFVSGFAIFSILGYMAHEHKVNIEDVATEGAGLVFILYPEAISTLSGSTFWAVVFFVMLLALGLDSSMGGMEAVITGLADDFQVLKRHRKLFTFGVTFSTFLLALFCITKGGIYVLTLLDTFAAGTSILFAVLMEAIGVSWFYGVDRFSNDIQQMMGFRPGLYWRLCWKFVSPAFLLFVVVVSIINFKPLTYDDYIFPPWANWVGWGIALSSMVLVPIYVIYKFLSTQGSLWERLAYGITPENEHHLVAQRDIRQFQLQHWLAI
Chain of Sodium-dependent serotonin transporter (P31645 whole entry): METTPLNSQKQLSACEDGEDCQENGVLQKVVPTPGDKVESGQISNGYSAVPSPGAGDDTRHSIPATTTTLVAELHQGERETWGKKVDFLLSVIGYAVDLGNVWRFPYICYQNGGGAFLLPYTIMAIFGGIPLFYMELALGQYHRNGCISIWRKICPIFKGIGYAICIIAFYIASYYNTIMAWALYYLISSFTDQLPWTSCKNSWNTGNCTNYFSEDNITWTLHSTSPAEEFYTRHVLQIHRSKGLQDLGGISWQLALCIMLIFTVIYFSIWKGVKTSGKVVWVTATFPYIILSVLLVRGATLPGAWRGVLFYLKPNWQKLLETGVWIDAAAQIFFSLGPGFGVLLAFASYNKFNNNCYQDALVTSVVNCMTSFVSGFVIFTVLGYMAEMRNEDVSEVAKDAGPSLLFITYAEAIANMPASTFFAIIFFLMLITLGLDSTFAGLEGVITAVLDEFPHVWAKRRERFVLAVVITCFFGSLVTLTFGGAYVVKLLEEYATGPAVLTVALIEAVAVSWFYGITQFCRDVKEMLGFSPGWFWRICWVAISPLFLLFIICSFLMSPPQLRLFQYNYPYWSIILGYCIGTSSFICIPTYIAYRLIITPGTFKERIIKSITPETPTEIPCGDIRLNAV
Chain of Sodium-dependent dopamine transporter (Q01959 whole entry): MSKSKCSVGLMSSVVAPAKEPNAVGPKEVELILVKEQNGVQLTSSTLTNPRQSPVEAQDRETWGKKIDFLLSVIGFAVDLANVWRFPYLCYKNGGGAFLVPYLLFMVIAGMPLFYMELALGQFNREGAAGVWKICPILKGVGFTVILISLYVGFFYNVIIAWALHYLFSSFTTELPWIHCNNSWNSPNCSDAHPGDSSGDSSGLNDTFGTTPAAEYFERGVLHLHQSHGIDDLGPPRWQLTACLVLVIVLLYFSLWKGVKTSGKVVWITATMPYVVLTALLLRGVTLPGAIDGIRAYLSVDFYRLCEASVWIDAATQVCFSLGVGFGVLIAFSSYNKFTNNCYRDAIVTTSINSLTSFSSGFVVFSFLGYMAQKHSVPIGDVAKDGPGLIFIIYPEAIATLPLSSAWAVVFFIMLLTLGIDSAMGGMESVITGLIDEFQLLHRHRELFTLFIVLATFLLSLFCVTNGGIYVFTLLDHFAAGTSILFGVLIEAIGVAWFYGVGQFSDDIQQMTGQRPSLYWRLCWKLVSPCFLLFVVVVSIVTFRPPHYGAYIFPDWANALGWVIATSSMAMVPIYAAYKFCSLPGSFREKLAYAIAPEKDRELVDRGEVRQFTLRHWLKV

Turning to `c1ccc(Oc2ccccc2OC2CNC2)cc1`, the pKi in [1] is 5.79; in data set [2] it was 5.68; in [3] it was 5.57; in data set [4], 7.24.
The corresponding values for `Fc1ccccc1Oc1ccccc1OC1CNC1` are 6.28, 5.69, < 5.33 and 7.66.
The corresponding values for `Fc1ccccc1Oc1cccc(F)c1OC1CNC1` are 6.29, < 5.31, < 5.33 and 7.92.
The corresponding values for `Fc1cccc(Oc2ccccc2Cl)c1OC1CNC1` are 6.70, 5.33, 5.77 and 7.85.
Take `Fc1cccc(Cl)c1Oc1cccc(F)c1OC1CNC1`: the pKi was 6.86 in data set [1], < 5.19 in [2], < 5.31 in data set [3] and 9.00 in data set [4]. The Activity in the data set on Rattus norvegicus [5] was 81%; in the data set on Rattus norvegicus [6], 87%. Moreover, the ID10 in the data set on Rattus norvegicus [7] is < 1 mg/kg. Moreover, in the data set on Rattus norvegicus [8], the ED50 was 1.2 mg/kg. The compound further yielded a Cmax in data set [9] of 919 ng/mL. Moreover, the Tmax in data set [10] came out at 1 h. The same compound displayed an AUC(0-t) at 24 h in data set [11] of 3480 ng·h/mL. This compound showed a half-life in [12] of 2.35 h. For the same compound, in [13], the concentration at 1 h came to 5900 ng/mL. Also, the pEC50 in [14] is 6.71; in data set [15], 7.55.
Turning to `Cc1cccc(F)c1Oc1cccc(F)c1OC1CNC1`, the pKi in [1] is 6.94; in [2] it was < 5.19; in [3], 5.94; in data set [4], 8.52. The Activity with Rattus norvegicus [5] came out at 76%; in the data set on Rattus norvegicus [6], 84%. For the same compound, in data set [9], the peak level (Cmax) was 525 ng/mL. Also, the Tmax in data set [10] came to 1 h. In data set [11], this compound displayed an AUC(0-t) at 24 h of 2800 ng·h/mL. The half-life in data set [12] is 3.01 h. Further, the concentration at 1 h in [13] is 5690 ng/mL. Moreover, the figures for the pEC50 in [14] and in data set [15] were 6.65 and 6.62, respectively.
Consider `Fc1cccc(F)c1Oc1cccc(F)c1OC1CNC1`, for which the pKi in data set [1] is 6.32; in data set [2] it was < 5.19; in data set [3] it was < 5.34; in data set [4], > 8.52.
On the same counts, the results for `Fc1cccc(Oc2c(Cl)cccc2Cl)c1OC1CNC1` are 6.79, < 5.23, < 5.34 and 8.22.
On the same counts, the results for `Cc1cccc(Cl)c1Oc1cccc(F)c1OC1CNC1` are 6.36, < 5.19, < 5.34 and 7.80.
On the same counts, the results for `Fc1cccc(Oc2cccc(Cl)c2Cl)c1OC1CNC1` are 6.43, 6.51, 7.03 and 7.80.
As for `Fc1ccccc1Oc1ccccc1OC1CCNCC1`, the pKi in [1] was 6.00; in [2], 5.35; in [3], < 5.33; in data set [4], 6.16.
For the compound `Fc1ccccc1Oc1cccc(F)c1OC1CCNCC1`, the pKi in data set [1] is 6.31; in data set [2] it was 5.66; in data set [3] it was < 5.33; in [4], 7.52.
The corresponding values for `Fc1cccc(Cl)c1Oc1cccc(F)c1OC1CCNCC1` are 6.66, < 5.20, 5.69 and 8.10.
The corresponding values for `Cc1cccc(F)c1Oc1cccc(F)c1OC1CCNCC1` are 6.49, < 5.19, 5.49 and 8.40.
Turning to `Fc1ccccc1Oc1cccc(F)c1OC1CCCNC1` (centres undefined), the pKi in data set [1] was 5.71; in data set [2] it was < 5.25; in data set [3], < 5.33; in data set [4], 7.05.
On the same counts, the results for `Fc1ccccc1Oc1ccccc1OC1CCNC1` (centres undefined) are 5.87, < 5.21, < 5.33 and 6.71.
On the same counts, the results for `Fc1ccccc1Oc1cccc(F)c1OC1CCNC1` (centres undefined) are 5.99, 5.41, < 5.33 and 8.10.
On the same counts, the results for `Fc1cccc(Oc2ccccc2Cl)c1OC1CCNC1` (centres undefined) are 6.72, 5.69, 5.65 and 7.72.
For `Cc1cccc(F)c1Oc1cccc(F)c1OC1CCNC1` (centres undefined), the pKi was 6.48 in data set [1], < 5.19 in data set [2], < 5.33 in data set [3] and 8.40 in [4].
For the compound `Fc1cccc(Cl)c1Oc1cccc(F)c1OC1CCNC1` (centres undefined), the pKi is 6.65 in data set [1], < 5.19 in [2] and < 5.31 in data set [3]. In addition, the Activity with Rattus norvegicus [5] was 73%; in the data set on Rattus norvegicus [6], 54%. Also, in data set [13], the concentration at 1 h came out at 5620 ng/mL. The pEC50 in data set [15] is 7.01.
Turning to `Fc1cccc(Cl)c1Oc1cccc(F)c1O[C@H]1CCNC1`, the pKi is 6.00 in [1], < 5.23 in data set [2] and < 5.34 in data set [3].
With `Fc1cccc(Cl)c1Oc1cccc(F)c1O[C@@H]1CCNC1`, the pKi is 6.96 in [1], < 5.23 in data set [2] and < 5.34 in [3]. In addition, the Cmax in [9] was found to be 146 ng/mL. In addition, the Tmax in data set [10] is 1 h. Further, the AUC(0-t) at 24 h in data set [11] is 560 ng·h/mL. The same compound had a half-life in data set [12] of 1.85 h.
Consider `Fc1cccc(Cl)c1Oc1ncccc1OC1CCNC1` (centres undefined), for which the pKi in data set [1] is 5.94; in [2], < 5.34; in data set [3] it was < 5.21; in data set [4], 6.69.
The corresponding values for `Fc1cccc(Cl)c1Oc1ncccc1OC1CNC1` are 7.14, < 5.37, < 5.20 and 7.19.
On to `Fc1ccccc1Oc1cccc(F)c1C1CCNCC1`, for which the Activity is 62% in the data set on Rattus norvegicus [5] and 80% in the data set on Rattus norvegicus [6]. Besides, the concentration at 1 h in data set [13] came to 2230 ng/mL.

The record behind these values is ChEMBL document CHEMBL1641456, “Design, synthesis, and pharmacological evaluation of azetedine and pyrrolidine derivatives as dual norepinephrine reuptake inhibitors and 5-HT(1A) partial agonists” (Bioorg Med Chem Lett, 2011).
